Active and inactive are the calls of the source. The rule behind the calls is not given here.
What follows are molecules tested against Human immunodeficiency virus type 1 integrase (Human immunodeficiency virus 1, UniProt Q7ZJM1) (assay: Inhibition of recombinant HIV1 integrase 3^-end processing and strand transfer activity after 1 hr).
Summary of the method: (§1)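 Recombinant HIV-1 integrase (100 nM) with 12.5 nM 21-mer double-stranded DNA substrate in 10 mM HEPES pH 7.2, 1 mM DTT, 7.5 mM MgCl₂, 1 hr at 37 °C. Compound was titrated from 300 nM upward; an EDTA (10 mM) lane and a no-drug lane were included. 3′-processed and strand-transfer products were resolved on denaturing 18% acrylamide/urea gels.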

Sequence of Human immunodeficiency virus type 1 integrase (Q7ZJM1 whole entry): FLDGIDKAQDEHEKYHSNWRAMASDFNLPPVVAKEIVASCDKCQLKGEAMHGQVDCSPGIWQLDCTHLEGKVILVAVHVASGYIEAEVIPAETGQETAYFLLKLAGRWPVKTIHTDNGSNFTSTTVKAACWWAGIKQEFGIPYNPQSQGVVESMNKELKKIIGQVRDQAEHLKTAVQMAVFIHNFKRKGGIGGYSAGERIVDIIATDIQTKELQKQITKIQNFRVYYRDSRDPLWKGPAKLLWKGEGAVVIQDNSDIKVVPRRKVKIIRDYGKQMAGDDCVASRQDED

| IC50 [µM] | SMILES |
| --- | --- |
| ≥ 340 | Nc1ccn([C@H]2C[C@H](OP(=O)(S)OC[C@H]3O[C@@H](n4cnc5c(N)ncnc54)C[C@@H]3O)[C@@H](CO)O2)c(=O)n1 (stereo not given in full) |
| > 100 | COc1ccc2nc3cc(Cl)ccc3c(NCCC[N+](C)(C)CCCSP(=O)(O)O[C@H]3C[C@H](n4cnc5c(N)ncnc54)O[C@@H]3COP(=O)([O-])O[C@H]3C[C@H](n4ccc(N)nc4=O)O[C@@H]3COP(=O)(O)O)c2c1 |
| 13.4 | Nc1ccn([C@H]2C[C@H](OP(=O)(O)OC[C@H]3O[C@@H](n4cnc5c(N)ncnc54)C[C@@H]3OP(=O)(O)O)[C@@H](COP(=O)(O)SCCCCCC(=O)Nc3ccc(N)c4c3C(=O)c3ccccc3C4=O)O2)c(=O)n1 |
| > 100 | NCCCCCCNP(=O)(O)O[C@H]1C[C@H](n2cnc3c(N)ncnc32)O[C@@H]1COP(=O)(O)O[C@H]1C[C@H](n2ccc(N)nc2=O)O[C@@H]1COP(=O)(O)O |
| > 340 | NCCCCCNc1ccn([C@H]2C[C@H](OP(=O)(O)OC[C@H]3O[C@@H](n4cnc5c(N)ncnc54)C[C@@H]3O)[C@@H](CO)O2)c(=O)n1 |
| > 100 | COc1ccc2nc3cc(Cl)ccc3c(NCCCCCCSP(=O)(O)O[C@H]3C[C@H](n4cnc5c(N)ncnc54)O[C@@H]3COP(=O)(O)O[C@H]3C[C@H](n4ccc(N)nc4=O)O[C@@H]3COP(=O)(O)O)c2c1 |
| > 340 | N=C(N)NCCCCCNc1ccn([C@H]2C[C@H](OP(=O)(O)OC[C@H]3O[C@@H](n4cnc5c(N)ncnc54)C[C@@H]3O)[C@@H](CO)O2)c(=O)n1 |
| > 1000 | NCCCNc1ccn([C@H]2C[C@H](OP(=O)(O)OC[C@H]3O[C@@H](n4cnc5c(N)ncnc54)C[C@@H]3O)[C@@H](CO)O2)c(=O)n1 |
| > 100 | COc1ccc2nc3cc(Cl)ccc3c(NCCC[N+](C)(C)CCCSP(=O)(O)OC[C@H]3O[C@@H](n4ccc(N)nc4=O)C[C@@H]3OP(=O)([O-])OC[C@H]3O[C@@H](n4cnc5c(N)ncnc54)C[C@@H]3OP(=O)(O)O)c2c1 |
| 13.2 | COc1ccc2nc3cc(Cl)ccc3c(NCCCCCCOP(=O)(O)OC[C@H]3O[C@@H](n4ccc(N)nc4=O)C[C@@H]3OP(=O)(O)OC[C@H]3O[C@@H](n4cnc5c(N)ncnc54)C[C@@H]3OP(=O)(O)O)c2c1 |
| 340 | Nc1ccn([C@H]2C[C@H](OP(=O)(O)OC[C@H]3O[C@@H](n4cnc5c(N)ncnc54)C[C@@H]3O)[C@@H](CO)O2)c(=O)n1 |
| > 100 | Nc1ccn([C@H]2C[C@H](OP(=O)(O)OC[C@H]3O[C@@H](n4cnc5c(N)ncnc54)C[C@@H]3OP(=O)(O)NCCCCCCCCCCCCO)[C@@H](COP(=O)(O)O)O2)c(=O)n1 |
| 100 | N=C(N)NCCCCNP(=O)(O[C@H]1C[C@H](n2ccc(N)nc2=O)O[C@@H]1CO)O[C@H]1C[C@H](n2cnc3c(N)ncnc32)O[C@@H]1CO (stereo not given in full) |
| ≥ 340 | NCCCCNP(=O)(OC[C@H]1O[C@@H](n2cnc3c(N)ncnc32)C[C@@H]1O)O[C@H]1C[C@H](n2ccc(N)nc2=O)O[C@@H]1CO (stereo not given in full) |
| ≥ 340 | Nc1ccn([C@@H]2C[C@@H](OP(=O)(O)OC[C@@H]3O[C@H](n4cnc5c(N)ncnc54)C[C@H]3O)[C@H](CO)O2)c(=O)n1 (single isomer, unassigned) |
| ≥ 340 | Nc1ccn([C@H]2C[C@H](O)[C@@H](COP(=O)(S)OC[C@H]3O[C@@H](n4cnc5c(N)ncnc54)C[C@@H]3O)O2)c(=O)n1 (stereo not given in full) |
| > 1000 | NCCCCNc1ccn([C@H]2C[C@H](OP(=O)(O)OC[C@H]3O[C@@H](n4cnc5c(N)ncnc54)C[C@@H]3O)[C@@H](CO)O2)c(=O)n1 |
| 1.8 | Nc1ccn([C@H]2C[C@H](OP(=O)(O)OC[C@H]3O[C@@H](n4cnc5c(N)ncnc54)C[C@@H]3OP(=O)(O)O)[C@@H](COP(=O)(O)OCCCCCCNCc3ccc4c5cccc6cccc(c7cccc3c74)c65)O2)c(=O)n1 |
| 100 | N=C(N)NCCCCNP(=O)(OC[C@H]1O[C@@H](n2ccc(N)nc2=O)C[C@@H]1O)OC[C@H]1O[C@@H](n2cnc3c(N)ncnc32)C[C@@H]1O (stereo not given in full) |

| IC50 [µM] | SMILES |
| --- | --- |
| 110 | Nc1ccn([C@H]2C[C@H](OP(=O)(S)O[C@H]3C[C@H](n4cnc5c(N)ncnc54)O[C@@H]3CO)[C@@H](CO)O2)c(=O)n1 (stereo not given in full) |
| 786 | NCCN(CCN)CCCSP(=O)(O)OC[C@H]1O[C@@H](n2ccc(N)nc2=O)C[C@@H]1OP(=O)(O)OC[C@H]1O[C@@H](n2cnc3c(N)ncnc32)C[C@@H]1OP(=O)(O)O |
| > 100 | COc1ccc2nc3cc(Cl)ccc3c(NCCCCSP(=O)(O)O[C@H]3C[C@H](n4cnc5c(N)ncnc54)O[C@@H]3COP(=O)(O)O[C@H]3C[C@H](n4ccc(N)nc4=O)O[C@@H]3COP(=O)(O)O)c2c1 |
| 21 | Nc1ccn([C@H]2C[C@H](OP(=O)(O)OC[C@H]3O[C@@H](n4cnc5c(N)ncnc54)C[C@@H]3OP(=O)(O)O)[C@@H](COP(=O)(O)OCCCCCCNC(=O)c3ccc4c(c3)C(=O)c3cc(C(=O)NCCCCCCO)ccc3C4=O)O2)c(=O)n1 (stereo in doubt; 28) |
| > 340 | N=C(N)NCCCCCCNc1ccn([C@H]2C[C@H](OP(=O)(O)OC[C@H]3O[C@@H](n4cnc5c(N)ncnc54)C[C@@H]3O)[C@@H](CO)O2)c(=O)n1 |
| ≥ 340 | N=C(N)NCCCCNP(=O)(OC[C@H]1O[C@@H](n2cnc3c(N)ncnc32)C[C@@H]1O)O[C@H]1C[C@H](n2ccc(N)nc2=O)O[C@@H]1CO (stereo not given in full) |
| ≥ 340 | Nc1ccn([C@H]2C[C@H](O)[C@@H](COP(=O)(O)OC[C@H]3O[C@@H](n4cnc5c(N)ncnc54)C[C@@H]3O)O2)c(=O)n1 |
| ≥ 340 | Nc1ccn([C@H]2C[C@H](OP(=O)(O)O[C@H]3C[C@H](n4cnc5c(N)ncnc54)O[C@@H]3CO)[C@@H](CO)O2)c(=O)n1 |
| > 340 | N=C(N)NCCCCNc1ccn([C@H]2C[C@H](OP(=O)(O)OC[C@H]3O[C@@H](n4cnc5c(N)ncnc54)C[C@@H]3O)[C@@H](CO)O2)c(=O)n1 |
| > 1000 | NCCNc1ccn([C@H]2C[C@H](OP(=O)(O)OC[C@H]3O[C@@H](n4cnc5c(N)ncnc54)C[C@@H]3O)[C@@H](CO)O2)c(=O)n1 |
| 30 | Nc1ccn([C@H]2C[C@H](OP(=O)(O)OC[C@H]3O[C@@H](n4cnc5c(N)ncnc54)C[C@@H]3OP(=O)(O)O)[C@@H](COP(=O)(O)O[C@H]3C[C@H](OCCCc4ccc5c6cccc7cccc(c8cccc4c85)c76)O[C@@H]3CO)O2)c(=O)n1 |
| 65.5 | Nc1ccn([C@H]2C[C@H](OP(=O)(O)OC[C@H]3O[C@@H](n4cnc5c(N)ncnc54)C[C@@H]3OP(=O)(O)O)[C@@H](COP(=O)(O)OCCCCCCNC(=O)c3ccc4c(c3)C(=O)c3cc(C(=O)NCCCCCCO)ccc3C4=O)O2)c(=O)n1 (stereo in doubt; 29) [listing 1 of 2 here] |
| 102 | NCCCCNP(=O)(OC[C@H]1O[C@@H](n2ccc(N)nc2=O)C[C@@H]1O)OC[C@H]1O[C@@H](n2cnc3c(N)ncnc32)C[C@@H]1O (stereo not given in full) |
| > 100 | Nc1ccn([C@H]2C[C@H](OP(=O)(O)OC[C@H]3O[C@@H](n4cnc5c(N)ncnc54)C[C@@H]3OP(=O)(O)NCCCO)[C@@H](COP(=O)(O)O)O2)c(=O)n1 |
| > 340 | NCCCCCCNc1ccn([C@H]2C[C@H](OP(=O)(O)OC[C@H]3O[C@@H](n4cnc5c(N)ncnc54)C[C@@H]3O)[C@@H](CO)O2)c(=O)n1 |
| ≥ 340 | Nc1ccn([C@@H]2C[C@@H](O)[C@H](COP(=O)(O)O[C@@H]3C[C@@H](n4cnc5c(N)ncnc54)O[C@H]3CO)O2)c(=O)n1 |
| 13.9 | Nc1ccn([C@H]2C[C@H](OP(=O)(O)OC[C@H]3O[C@@H](n4cnc5c(N)ncnc54)C[C@@H]3OP(=O)(O)O)[C@@H](COP(=O)(O)SCCCCCC(=O)Nc3cccc4c3C(=O)c3ccccc3C4=O)O2)c(=O)n1 |
| 100 | NCCCCNP(=O)(O[C@H]1C[C@H](n2ccc(N)nc2=O)O[C@@H]1CO)O[C@H]1C[C@H](n2cnc3c(N)ncnc32)O[C@@H]1CO (stereo not given in full) |

What follows are molecules tested against Human immunodeficiency virus type 1 integrase (Human immunodeficiency virus 1) (UniProt Q7ZJM1) (assay: Inhibition of recombinant HIV1 integrase 3^-end processing and strand transfer activity at 300 uM to 300 nM after 1 hr by PAGE analysis).
Sequence of Human immunodeficiency virus type 1 integrase (Human immunodeficiency virus 1) (Q7ZJM1 as listed by the source): as the sequence (Q7ZJM1 whole entry) above
Summary of the method: as §1

| Activity | SMILES |
| --- | --- |
| Active | COc1ccc2nc3cc(Cl)ccc3c(NCCCCCCOP(=O)(O)OC[C@H]3O[C@@H](n4ccc(N)nc4=O)C[C@@H]3OP(=O)(O)OC[C@H]3O[C@@H](n4cnc5c(N)ncnc54)C[C@@H]3OP(=O)(O)O)c2c1 |
| Active | Nc1ccn([C@H]2C[C@H](OP(=O)(O)OC[C@H]3O[C@@H](n4cnc5c(N)ncnc54)C[C@@H]3OP(=O)(O)O)[C@@H](COP(=O)(O)OCCCCCCNCc3ccc4c5cccc6cccc(c7cccc3c74)c65)O2)c(=O)n1 |
| Active | Nc1ccn([C@H]2C[C@H](OP(=O)(O)OC[C@H]3O[C@@H](n4cnc5c(N)ncnc54)C[C@@H]3OP(=O)(O)O)[C@@H](COP(=O)(O)OCCCCCCNC(=O)c3ccc4c(c3)C(=O)c3cc(C(=O)NCCCCCCO)ccc3C4=O)O2)c(=O)n1 (stereo in doubt; 29) [listing 2 of 2 here] |

What follows are molecules tested against Human immunodeficiency virus type 1 integrase (Human immunodeficiency virus 1) (UniProt Q7ZJM1) (assay: Ratio of D-d-5^ CpA3^ IC50 to compound IC50 for recombinant HIV1 integrase 3^-end processing and strand transfer activity).

| Ratio IC50 | SMILES |
| --- | --- |
| 3 | N=C(N)NCCCCNP(=O)(O[C@H]1C[C@H](n2ccc(N)nc2=O)O[C@@H]1CO)O[C@H]1C[C@H](n2cnc3c(N)ncnc32)O[C@@H]1CO (stereo not given in full) |
| 3 | N=C(N)NCCCCNP(=O)(OC[C@H]1O[C@@H](n2ccc(N)nc2=O)C[C@@H]1O)OC[C@H]1O[C@@H](n2cnc3c(N)ncnc32)C[C@@H]1O (stereo not given in full) |
| 3 | Nc1ccn([C@H]2C[C@H](OP(=O)(S)O[C@H]3C[C@H](n4cnc5c(N)ncnc54)O[C@@H]3CO)[C@@H](CO)O2)c(=O)n1 (stereo not given in full) |
| 3 | NCCCCNP(=O)(OC[C@H]1O[C@@H](n2ccc(N)nc2=O)C[C@@H]1O)OC[C@H]1O[C@@H](n2cnc3c(N)ncnc32)C[C@@H]1O (stereo not given in full) |
| 3 | NCCCCNP(=O)(O[C@H]1C[C@H](n2ccc(N)nc2=O)O[C@@H]1CO)O[C@H]1C[C@H](n2cnc3c(N)ncnc32)O[C@@H]1CO (stereo not given in full) |
